# A number with no mark means an inactive call. Records with an inconclusive call do not appear. Activity calls are given as the source filed them.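 The calls were made as follows, unless noted: active = RAM network inhibition above 8.4% in each of two replicates, 3 SD over the compound average; inconclusive = above 8.4% inhibition in only one replicate; inactive = 8.4% inhibition or less in each replicate.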
# How the values were obtained:
# [1] = S. cerevisiae growth inhibition in permissive medium (OD615), pilot counter-assay for S. cerevisiae lifespan shortening project, permissive growth control (AID 705;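 active = growth inhibition above 25% in both replicates, a cutoff set 3 SD above the mean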); conditions: OD615, 24 h, at 10 µM, hits give high values
# In short: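 assay system = Saccharomyces cerevisiae strain carrying genetically modified DeaD replicative-lifespan system | technique = absorbance (optical density) at 615 nm | buffer or medium = permissive raffinose/galactose medium | timing = cells pre-grown 4 h, then 24 h compound exposure, 30 °C humidified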
# [2] = S. cerevisiae growth inhibition in restrictive medium, OD615, pilot screen, restrictive growth control, yeast lifespan reduction project (AID 706;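 active = growth inhibition above a set limit, 3 SD over mean compound inhibition, in both replicates, cut at about 43% in these data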;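 also: modified DeaD lifespan yeast strain shifted to restrictive glucose medium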); conditions: OD615, 48 h, at 10 µM, hits give high values
# In short: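 System: modified S. cerevisiae. Buffer or medium: CSMM-D glucose medium. Incubation: 4 h pre-growth plus 48 h compound exposure, 30 °C. Detection: absorbance (optical density) measured at 615 nm.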
# [3] = doxorubicin toxicity protection in MRP-1 cells – H69AR cells, CellTiter-Glo, duplicate, MRP-1 activator project, pilot screen (AID 807;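 active = viability increase at or above a cutoff of the median across tested compounds plus 3 SD, cut at about 8.5% in these data, passing the limit was not always enough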;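 also: compound pretreatment 18-22 h then 72 h combined with doxorubicin; 0% = doxorubicin alone and 100% = vehicle without doxorubicin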); conditions: H69AR viability with doxorubicin, CellTiter-Glo luminescence; at 10 µM; hits give high values
# [4] = viability of HCT116 without oncogenic beta-catenin – human colon tumor cells, pilot screen (AID 823;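 active = cell viability at or below a set limit in both duplicate runs, the limit being the all-compound median minus 4 SD, cut at about 23% in these data, passing the limit was not always enough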;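 also: 0% = wells killed by 20 µM Hyamine and 100% = untreated DMSO cell wells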); conditions: HCT116 beta-catenin knockout viability, CellTiter-Glo, 60 h; at 10 µM; hits give low values
# [5] = viability of PTEN-null HCT116 cells – cell-based, HCT116 clonal line, CellTiter-Glo, pilot screen (AID 824;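 active = viability at or below 27.92% in each of two runs, the all-compound median minus 4 SD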;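 also: 0% = 20 µM Hyamine control and 100% = vehicle cell control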); conditions: HCT116 PTEN-deleted viability, 60 h, at 10 µM, hits give low values
# [6] = RAM pathway blockade in budding yeast – dse1pr::URA3 reporter, 5-FOA selection, pilot screen (AID 869;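 active = inhibition over a set limit, the all-compound mean plus 3 SD, in both replicate runs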;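 also: 0% = DMSO wells with no growth and 100% = 10 µM 1-NA-PP1 with full growth; RAM network block rescues cells from 5-FOA so hits raise OD615 growth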); conditions: S. cerevisiae dse1pr::URA3 5-FOA growth, OD615, 2 d; at 10 µM; hits give high values; strain carries analog-sensitive mutant Cbk1 kinase
# [7] = RAM signaling pathway blockade in yeast – S. cerevisiae, Pdr1DBD-CYC8 efflux-inhibited sensitized strain, primary screen (AID 1298);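 also: 0% = DMSO untreated cells without growth and 100% = 10 µM 1-NA-PP1 full growth; higher means more yeast growth rescued from 5-FOA killing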; conditions: S. cerevisiae cbk1-as DSE1-URA3 strain, 5-FOA growth OD615, 2 d; at 50 µM; hits give high values
SMILES,growth inhibition [1] [%],growth inhibition [2] [%],viability increase [3] [%],viability [4] [%],viability [5] [%],inhibition [6] [%],RAM network inhibition [7]
COC(=O)C(Cc1ccccc1)NC(=O)CSc1nc(C)cc(=O)[nH]1 (stereo not drawn),-8.37,-4.86,-2.4,101,91.7,1.4,-0.21%
COc1ccccc1NC(=O)C1C2C=CC3(CN(Cc4cccnc4)C(=O)C13)O2 (stereo not drawn),6,4.22,0.16,98.2,103,-0.25,-0.51%
CC(c1ccccc1)C1C(C#N)=C(N)OC2=C1C(=O)CC(C)(C)C2 (stereo not drawn),-6.48,-7.79,-5.71,78.4,78.9,1.78,25.6% (active)
CC(=O)c1cccc(NC(=O)c2cc(C)no2)c1,-4.53,-12.4,-1.41,98.9,92.5,1.26,-1.99%
CCOc1cc(C2NC(=O)NC(O)(C(F)(F)F)C2C(=O)c2ccc(Cl)cc2)ccc1O (stereo not drawn),-3.6,-4.53,-1.34,86.7,94.3,1.62,-0.26%
CC1=C(C(=O)OC(C)C)C(c2c[nH]c3ccccc23)n2ncnc2N1 (stereo not drawn),-5.16,-3.17,-1.69,105,97.1,2.2,-0.16%
COC(=O)c1ccccc1NC(=O)Cn1cc2c(n1)CCC(C)C2 (stereo not drawn),0.34,-0.81,-0.23,92.9,87.9,1.79,3.66%
CC1(C)Cc2ccccc2-c2nc(NCCCO)n(-c3ccccc3)c(=O)c21,-18.3,-18.9,-0.84,97.7,91.3,1.07,5.29%
COc1ccccc1Nc1nc2ccccc2n1C,-11.6,-24.9,0.31,94.7,94.6,1.44,4.17%
c1cnn(-c2nc(N3CCOCC3)nc(N3CCOCC3)n2)c1,0.06,7.23,-5.18,67.1,72.9,1.96,-2.04%
COC(=O)c1ccc2c(c1)N(Cc1cc(C)ccc1C)C(=O)c1ccccc1S2=O (stereo not drawn),-0.815,-2.77,-2.53,96.8,91.9,0.92,3.53%
Cn1c(C(=O)N2CCN(Cc3ccc4c(c3)OCO4)CC2)cc2c(=O)n(C)c3ccccc3c21,-1.14,0.725,-1.54,67.9,71.9,3.29,0.67%
COc1ccc(C)c2sc(=NC(=O)C(C)C)n(C)c12,-6.53,2.31,-3.89,90,92.4,3.1,6.3%
Cc1ccc2oc(=O)c3cnn(CC(=O)NC4CCN(Cc5ccccc5)CC4)c3c2c1,-4.11,0.24,-3.78,88.3,92,1.77,0.57%
CC(=O)c1cc(CN2C(=O)CCC2=O)cs1,-5.33,-9.9,-0.46,94.1,95.6,1.64,1.46%
O=C(Cn1cc2c(n1)CCCCC2)NC1CCCCCC1,-9.25,-9.21,-3.6,97.1,89,0.43,0.21%
CN(Cc1ccccc1)C(=O)CCn1c(=O)oc2ccccc21,2.31,-0.265,-1.33,101,99.2,1.41,1.99%
CCCNc1nc2c(c(=O)[nH]c(=O)n2C)n1Cc1cccc(Br)c1,-4.76,-9.2,-2.4,97.8,92.6,3.46,7.91%
Clc1ccc(-n2ncc3c(NCC4CCCO4)ncnc32)cc1 (stereo not drawn),-7.04,-19.4,-5.71,37.6,37.2,0.57,8.53%
COc1ccc(OC)c(NC(=O)NC2(C(F)(F)F)Oc3ccccc3O2)c1,-4.07,0.635,-6.83,54.9,71.5,0.25,4.64%
CC(C)Cn1c(CN2C(=O)c3ccccc3C2=O)nc2ccccc2c1=O,-8.43,-9.18,-0.19,98.4,93.4,3.54,5.36%
CCCCCSc1nc2c(c(=O)[nH]c(=O)n2C)n1CCc1ccccc1,-3.08,-4.46,-1.88,69.6,87,2.75,8.01%
Cc1ccc2c(c1)N(CCCC(=O)NCc1cccnc1)C(=O)CO2,-13.3,-16.3,0.96,95.6,99.1,-0.1,0.98%
O=C1C2C3C=CC(C3)C2C(=O)N1c1ccccc1 (stereo not drawn),-0.875,4.47,0.71,100,98.7,1.81,1.49%

# From PubChem BioAssay
